Laboratory results from ChEMBL document CHEMBL1165965, “Synthesis and structure-activity relationships of 1,2,3,4-tetrahydropyrido[2,3-b]pyrazines as potent and selective inhibitors of the anaplastic lymphoma kinase” (Bioorg Med Chem, 2010).

Tests used:
[1] = target: T1, Serine/threonine-protein kinase MAK (Homo sapiens) (UniProt P20794); experiment: Inhibition of MAK at 1 uM
T1 sequence (whole entry): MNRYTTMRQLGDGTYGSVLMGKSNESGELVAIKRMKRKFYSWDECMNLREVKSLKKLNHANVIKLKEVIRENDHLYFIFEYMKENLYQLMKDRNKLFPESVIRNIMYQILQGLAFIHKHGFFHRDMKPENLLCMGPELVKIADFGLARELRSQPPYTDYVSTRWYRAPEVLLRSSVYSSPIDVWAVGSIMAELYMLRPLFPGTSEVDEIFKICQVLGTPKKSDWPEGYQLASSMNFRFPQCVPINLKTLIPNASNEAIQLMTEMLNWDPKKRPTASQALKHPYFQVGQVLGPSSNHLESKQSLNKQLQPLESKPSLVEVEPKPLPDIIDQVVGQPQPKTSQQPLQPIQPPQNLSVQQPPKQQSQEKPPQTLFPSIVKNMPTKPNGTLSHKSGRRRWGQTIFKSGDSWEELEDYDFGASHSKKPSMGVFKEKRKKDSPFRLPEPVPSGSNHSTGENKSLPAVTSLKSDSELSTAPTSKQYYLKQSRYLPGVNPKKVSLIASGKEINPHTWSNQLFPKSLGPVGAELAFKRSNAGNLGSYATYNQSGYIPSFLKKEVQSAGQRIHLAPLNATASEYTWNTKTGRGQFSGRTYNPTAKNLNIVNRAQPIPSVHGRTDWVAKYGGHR

[2] = target: Macrophage-stimulating protein receptor (Homo sapiens) (UniProt Q04912); experiment: Inhibition of MST1R at 1 uM
[3] = target: Ribosomal protein S6 kinase alpha-5 (Homo sapiens) (UniProt O75582); experiment: Inhibition of RPS6KA5 C-terminal domain2 at 1 uM
[4] = target: Calcium/calmodulin-dependent protein kinase type II subunit beta (Homo sapiens) (UniProt Q13554); experiment: Inhibition of CAMK2B at 1 uM
In short: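 Ambit KINOMEscan screen at a single concentration across a 250–400 kinase panel, recorded as percent inhibition. Selectivity was expressed as S(90), the fraction of kinases inhibited >90%.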

[5] = target: Casein kinase I isoform delta (Homo sapiens) (UniProt P48730); experiment: Inhibition of CSNK1D at 1 uM
In short: (§1)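 Single-concentration screen using Ambit Bioscience KINOMEscan technology across a panel of 250–400 kinases. Per-kinase inhibition from this screen was summarized as S(90), the fraction of kinases inhibited by more than 90%.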

[6] = target: T2, Serine/threonine-protein kinase 17A (Homo sapiens) (UniProt Q9UEE5); experiment: Inhibition of DRAK1 at 1 uM
T2 sequence (whole entry): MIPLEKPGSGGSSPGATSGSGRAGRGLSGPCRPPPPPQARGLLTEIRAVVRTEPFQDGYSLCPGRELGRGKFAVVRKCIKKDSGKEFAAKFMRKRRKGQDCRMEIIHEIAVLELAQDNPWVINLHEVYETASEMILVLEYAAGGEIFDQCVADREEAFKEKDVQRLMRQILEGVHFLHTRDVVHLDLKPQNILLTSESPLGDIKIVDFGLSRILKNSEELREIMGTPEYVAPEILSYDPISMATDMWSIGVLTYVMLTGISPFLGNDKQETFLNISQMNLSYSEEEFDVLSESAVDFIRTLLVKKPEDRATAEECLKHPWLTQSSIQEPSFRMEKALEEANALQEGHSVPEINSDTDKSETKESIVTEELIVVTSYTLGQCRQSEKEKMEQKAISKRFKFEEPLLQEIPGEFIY

[7] = target: T3, Ephrin type-A receptor 6 (Homo sapiens) (UniProt Q9UF33); experiment: Inhibition of EPHA6 at 1 uM; in short: as §1
T3 sequence (whole entry): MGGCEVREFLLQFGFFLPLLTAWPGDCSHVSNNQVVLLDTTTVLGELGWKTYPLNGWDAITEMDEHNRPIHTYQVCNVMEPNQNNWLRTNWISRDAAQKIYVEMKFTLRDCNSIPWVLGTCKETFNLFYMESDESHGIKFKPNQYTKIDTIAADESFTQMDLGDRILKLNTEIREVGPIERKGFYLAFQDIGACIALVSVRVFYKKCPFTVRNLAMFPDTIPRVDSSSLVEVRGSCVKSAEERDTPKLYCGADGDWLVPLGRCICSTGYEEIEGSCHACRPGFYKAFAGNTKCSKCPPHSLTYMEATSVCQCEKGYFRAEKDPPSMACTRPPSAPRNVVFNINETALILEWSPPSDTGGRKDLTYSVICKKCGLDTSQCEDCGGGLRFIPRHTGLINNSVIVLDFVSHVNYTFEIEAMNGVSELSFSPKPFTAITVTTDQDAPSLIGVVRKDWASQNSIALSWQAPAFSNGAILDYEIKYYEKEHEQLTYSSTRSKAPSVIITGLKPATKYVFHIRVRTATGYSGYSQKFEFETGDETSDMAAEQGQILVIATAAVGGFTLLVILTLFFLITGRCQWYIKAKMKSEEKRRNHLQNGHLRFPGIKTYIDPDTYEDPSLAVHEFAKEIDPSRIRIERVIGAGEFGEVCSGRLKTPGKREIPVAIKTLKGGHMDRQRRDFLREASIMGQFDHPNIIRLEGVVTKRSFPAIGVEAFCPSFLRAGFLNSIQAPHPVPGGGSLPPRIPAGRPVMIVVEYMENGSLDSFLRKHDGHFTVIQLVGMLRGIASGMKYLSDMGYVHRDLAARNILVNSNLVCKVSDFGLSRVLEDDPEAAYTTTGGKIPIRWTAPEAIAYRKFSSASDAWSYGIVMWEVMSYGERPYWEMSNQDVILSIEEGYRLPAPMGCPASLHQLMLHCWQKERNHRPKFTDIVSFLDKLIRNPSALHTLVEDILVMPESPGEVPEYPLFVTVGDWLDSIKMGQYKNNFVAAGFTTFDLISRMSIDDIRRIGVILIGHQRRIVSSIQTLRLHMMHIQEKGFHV

[8] = target: T4, Rhodopsin kinase GRK7 (Homo sapiens) (UniProt Q8WTQ7); experiment: Inhibition of GRK7 at 1 uM
T4 sequence (whole entry): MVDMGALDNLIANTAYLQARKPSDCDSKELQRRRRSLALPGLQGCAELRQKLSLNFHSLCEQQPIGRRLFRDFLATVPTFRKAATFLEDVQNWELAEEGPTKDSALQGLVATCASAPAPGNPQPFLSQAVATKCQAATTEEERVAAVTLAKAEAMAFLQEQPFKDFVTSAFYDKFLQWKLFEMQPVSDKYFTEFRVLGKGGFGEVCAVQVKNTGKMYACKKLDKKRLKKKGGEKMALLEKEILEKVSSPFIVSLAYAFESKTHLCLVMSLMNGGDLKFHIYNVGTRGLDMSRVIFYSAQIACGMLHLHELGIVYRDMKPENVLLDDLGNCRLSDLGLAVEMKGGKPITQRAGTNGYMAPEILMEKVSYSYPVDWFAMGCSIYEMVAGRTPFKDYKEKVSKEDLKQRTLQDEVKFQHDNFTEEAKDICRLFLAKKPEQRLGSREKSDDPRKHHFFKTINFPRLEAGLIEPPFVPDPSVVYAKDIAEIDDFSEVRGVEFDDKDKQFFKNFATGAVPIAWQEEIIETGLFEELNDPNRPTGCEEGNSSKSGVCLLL

Calcium/calmodulin-dependent protein kinase type II subunit beta (Homo sapiens), sequence (Q13554 whole entry): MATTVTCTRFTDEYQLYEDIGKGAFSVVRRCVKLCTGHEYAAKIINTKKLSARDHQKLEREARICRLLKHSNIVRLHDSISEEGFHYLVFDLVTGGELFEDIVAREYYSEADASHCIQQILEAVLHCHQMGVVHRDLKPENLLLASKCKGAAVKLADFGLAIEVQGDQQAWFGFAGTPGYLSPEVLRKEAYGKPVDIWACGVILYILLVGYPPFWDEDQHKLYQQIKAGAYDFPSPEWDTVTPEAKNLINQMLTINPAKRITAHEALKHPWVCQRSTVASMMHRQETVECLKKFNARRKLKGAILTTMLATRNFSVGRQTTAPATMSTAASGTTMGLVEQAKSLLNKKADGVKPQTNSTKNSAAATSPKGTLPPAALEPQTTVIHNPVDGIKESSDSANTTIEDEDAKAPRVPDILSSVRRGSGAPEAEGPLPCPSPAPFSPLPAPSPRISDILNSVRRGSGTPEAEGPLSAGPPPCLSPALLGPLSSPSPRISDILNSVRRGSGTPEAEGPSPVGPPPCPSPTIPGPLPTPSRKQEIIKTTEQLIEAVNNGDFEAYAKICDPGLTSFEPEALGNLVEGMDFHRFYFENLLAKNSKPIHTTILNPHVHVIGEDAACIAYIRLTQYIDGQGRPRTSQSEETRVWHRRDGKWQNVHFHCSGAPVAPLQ
Casein kinase I isoform delta (Homo sapiens), sequence (P48730 whole entry, looked up, canonical isoform): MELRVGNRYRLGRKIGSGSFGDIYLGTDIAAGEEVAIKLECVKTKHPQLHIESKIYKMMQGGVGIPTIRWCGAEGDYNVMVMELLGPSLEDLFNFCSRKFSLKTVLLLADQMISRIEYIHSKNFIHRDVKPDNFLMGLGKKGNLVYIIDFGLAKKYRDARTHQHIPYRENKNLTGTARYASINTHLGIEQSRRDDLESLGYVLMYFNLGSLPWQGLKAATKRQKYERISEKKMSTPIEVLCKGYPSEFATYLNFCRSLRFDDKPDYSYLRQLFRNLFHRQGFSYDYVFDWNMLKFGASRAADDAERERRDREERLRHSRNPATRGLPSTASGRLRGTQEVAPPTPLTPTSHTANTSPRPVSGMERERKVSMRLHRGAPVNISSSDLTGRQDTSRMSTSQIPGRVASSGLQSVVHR
Macrophage-stimulating protein receptor (Homo sapiens), sequence (Q04912 25-304 limits assumed): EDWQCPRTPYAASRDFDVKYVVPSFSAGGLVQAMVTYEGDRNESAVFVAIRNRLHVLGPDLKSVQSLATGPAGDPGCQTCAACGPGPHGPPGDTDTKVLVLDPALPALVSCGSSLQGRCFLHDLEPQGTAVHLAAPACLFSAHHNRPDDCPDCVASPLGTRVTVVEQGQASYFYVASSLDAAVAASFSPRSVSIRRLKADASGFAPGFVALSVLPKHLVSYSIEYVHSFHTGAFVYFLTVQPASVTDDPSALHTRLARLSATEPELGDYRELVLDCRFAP
Macrophage-stimulating protein receptor (Homo sapiens), sequence (Q04912 310-1400 limits assumed): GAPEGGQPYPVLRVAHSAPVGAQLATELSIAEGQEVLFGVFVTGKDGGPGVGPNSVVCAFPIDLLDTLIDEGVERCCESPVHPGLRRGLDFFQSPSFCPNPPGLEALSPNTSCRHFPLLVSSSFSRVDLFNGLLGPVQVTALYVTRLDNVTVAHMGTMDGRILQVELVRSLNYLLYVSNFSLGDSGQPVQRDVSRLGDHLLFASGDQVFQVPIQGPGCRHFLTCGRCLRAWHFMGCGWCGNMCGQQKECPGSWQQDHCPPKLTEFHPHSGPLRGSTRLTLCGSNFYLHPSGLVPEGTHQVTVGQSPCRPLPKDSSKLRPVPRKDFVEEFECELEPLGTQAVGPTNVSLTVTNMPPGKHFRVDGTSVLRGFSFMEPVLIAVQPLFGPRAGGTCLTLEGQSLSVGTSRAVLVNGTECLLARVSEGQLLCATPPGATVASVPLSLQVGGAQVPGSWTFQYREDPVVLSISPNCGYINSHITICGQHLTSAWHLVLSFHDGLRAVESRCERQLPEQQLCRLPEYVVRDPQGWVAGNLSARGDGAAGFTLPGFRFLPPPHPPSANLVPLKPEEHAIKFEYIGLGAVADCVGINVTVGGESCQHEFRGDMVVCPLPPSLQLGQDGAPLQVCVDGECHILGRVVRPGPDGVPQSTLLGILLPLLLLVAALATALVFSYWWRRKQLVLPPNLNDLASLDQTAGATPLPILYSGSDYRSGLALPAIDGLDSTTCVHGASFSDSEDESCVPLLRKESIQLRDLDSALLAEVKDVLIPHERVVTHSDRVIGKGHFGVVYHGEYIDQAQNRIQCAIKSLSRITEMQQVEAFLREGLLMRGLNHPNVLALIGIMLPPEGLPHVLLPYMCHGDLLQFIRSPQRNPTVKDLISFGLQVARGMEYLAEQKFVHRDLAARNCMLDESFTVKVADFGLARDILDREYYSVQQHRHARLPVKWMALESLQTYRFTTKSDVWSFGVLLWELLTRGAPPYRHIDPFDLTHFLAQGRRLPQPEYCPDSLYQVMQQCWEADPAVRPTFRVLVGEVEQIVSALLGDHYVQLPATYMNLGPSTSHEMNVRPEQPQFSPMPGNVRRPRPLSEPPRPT
Ribosomal protein S6 kinase alpha-5 (Homo sapiens), sequence (O75582 whole entry, looked up, the tested form may be a part): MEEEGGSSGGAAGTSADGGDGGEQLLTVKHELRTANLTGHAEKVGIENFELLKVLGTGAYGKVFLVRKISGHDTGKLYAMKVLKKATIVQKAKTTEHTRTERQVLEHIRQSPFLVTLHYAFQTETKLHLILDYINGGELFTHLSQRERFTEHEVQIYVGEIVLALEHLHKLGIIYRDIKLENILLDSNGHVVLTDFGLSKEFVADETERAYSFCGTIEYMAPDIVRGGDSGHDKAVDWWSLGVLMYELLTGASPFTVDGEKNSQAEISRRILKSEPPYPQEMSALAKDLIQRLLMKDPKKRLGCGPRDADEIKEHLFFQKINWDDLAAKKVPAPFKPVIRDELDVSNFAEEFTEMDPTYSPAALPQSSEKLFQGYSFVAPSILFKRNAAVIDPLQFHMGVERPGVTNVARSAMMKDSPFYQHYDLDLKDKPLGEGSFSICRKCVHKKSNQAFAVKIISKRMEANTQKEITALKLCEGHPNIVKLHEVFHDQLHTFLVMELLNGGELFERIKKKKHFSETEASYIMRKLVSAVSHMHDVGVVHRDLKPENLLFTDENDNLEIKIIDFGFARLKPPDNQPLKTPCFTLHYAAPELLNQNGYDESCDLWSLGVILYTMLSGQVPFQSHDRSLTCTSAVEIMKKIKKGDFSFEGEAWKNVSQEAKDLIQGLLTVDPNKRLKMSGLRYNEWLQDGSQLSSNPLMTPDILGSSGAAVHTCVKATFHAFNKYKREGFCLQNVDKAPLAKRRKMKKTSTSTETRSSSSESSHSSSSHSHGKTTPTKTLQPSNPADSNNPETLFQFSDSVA

Structure (SMILES)	inhibition [1] [%]	inhibition [2] [%]	inhibition [3] [%]	inhibition [4] [%]	inhibition [5] [%]	inhibition [6] [%]	inhibition [7] [%]	inhibition [8] [%]
CN1CCN(c2ccc(-c3cnc4c(c3)N(Cc3cc(Cl)ccc3C(F)(F)F)CCN4)cn2)CC1	< 50	< 50	< 50	< 50	< 50	< 50	< 50	< 50
FC(F)(F)c1ccc(Cl)cc1CN1CCNc2ncc(-c3ccnc(N4CCNCC4)c3)cc21	< 50	< 50	< 50	< 50	< 50	< 50	< 50	67
CC(=O)N1CCN(c2cc(-c3cnc4c(c3)N(Cc3cc(Cl)ccc3C(F)(F)F)CCN4)ccn2)CC1	< 50	< 50	< 50	< 50	< 50	< 50	< 50	< 50
CN1CCN(c2ccc(-c3cnc4c(c3)N(Cc3cc(F)ccc3F)CCN4)cn2)CC1	< 50	< 50	< 50	< 50	< 50	< 50	< 50	< 50
CN1CCN(c2ccc(-c3cnc4c(c3)N(Cc3c(F)ccc(F)c3Cl)CCN4)cn2)CC1	< 50	< 50	< 50	< 50	< 50	< 50	< 50	< 50
CN1CCN(c2ccc(-c3cnc4c(c3)N(Cc3cc(Cl)ccc3Cl)CCN4)cn2)CC1	< 50	< 50	< 50	< 50	< 50	< 50	< 50	< 50

Further lines, results first:

inhibition [1] [%]	inhibition [2] [%]	inhibition [3] [%]	inhibition [4] [%]	inhibition [5] [%]	inhibition [6] [%]	inhibition [7] [%]	inhibition [8] [%]	Structure (SMILES)
–	–	< 50	< 50	< 50	–	< 50	–	O=C(O)c1ccc(-c2cnc3c(c2)N(Cc2cc(Cl)ccc2C(F)(F)F)CCN3)cc1
–	–	< 50	< 50	< 50	–	< 50	–	O=C(c1ccc(-c2cnc3c(c2)N(Cc2cc(Cl)ccc2C(F)(F)F)CCN3)cc1)N1CCC(N2CCCC2)CC1
–	–	< 50	< 50	< 50	–	< 50	–	COC1CCN(C(=O)c2ccc(-c3cnc4c(c3)N(Cc3cc(Cl)ccc3C(F)(F)F)CCN4)cc2)CC1
–	–	< 50	< 50	< 50	–	< 50	–	O=C(c1ccc(-c2cnc3c(c2)N(Cc2cc(Cl)ccc2C(F)(F)F)CCN3)cc1)N1CCCCC1
